Results from ChEMBL document CHEMBL1275590, “Novel arylimidamides for treatment of visceral leishmaniasis” (Antimicrob Agents Chemother, 2010).
The source made the active and inactive calls. No cut-off for these calls is given here.

Tests used:
Leishmania donovani [1] = assay: Antileishmanial activity against […] Leishmania donovani AG83-S infected in mouse J774 macrophage; type: functional, organism-based
Leishmania donovani [2] = assay: Antileishmanial activity against antimony resistant Leishmania donovani MC4-R infected in mouse J774 macrophage; type: functional, organism-based
Leishmania donovani [3] = assay: Antileishmanial activity against antimony resistant Leishmania donovani MC8-R infected in mouse J774 macrophage; type: functional, organism-based
Leishmania donovani [4] = assay: Antileishmanial activity against Leishmania donovani promastigotes in ip dosed BALB/c mouse assessed as inhibition of liver parasitemia; type: functional, organism-based
Outline: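 Murine VL model in L. donovani-infected mice. Compounds were dissolved in water and given i.p. or p.o. once daily for 5 days (4 days for one i.p. regimen). Liver parasitemia was compared with untreated controls by unpaired Student's t test, P ≤ 0.05.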

[5] = Cmax in Swiss Webster mouse at 1 mg/kg, iv by HPLC-MS/MS analysis; type: ADME, organism-based; parameters: dose 1 mg/kg, route intravenous; details: in vivo
Outline: (§1)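 Male Swiss Webster mice, n = 3 per time point. For i.v., the compound was dissolved in sterile water, diluted 1:1 with 2× saline, and given as a tail-vein bolus over ~10–20 s. For p.o., it was given by gavage in sterile water. Dose volume was 5 ml/kg. Terminal plasma was taken from 5 min to 72 h and measured by HPLC-MS/MS (calibration 2.5–10,000 nM). Parameters came from noncompartmental analysis.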

[6] = Clearance in Swiss Webster mouse at 1 mg/kg, iv by HPLC-MS/MS analysis; type: ADME, organism-based; parameters: dose 1 mg/kg, route intravenous; details: in vivo; outline: as §1
[7] = Volume of distribution in Swiss Webster mouse at 1 mg/kg, iv by HPLC-MS/MS analysis; type: ADME, organism-based; parameters: dose 1 mg/kg, route intravenous; details: in vivo
Outline: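 Male Swiss Webster mice (n = 3 per time point), single dose by oral gavage (sterile water solution) or tail-vein bolus i.v. (water diluted 1:1 with 2× saline, over ~10–20 s); dose volume 5 ml/kg. Terminal blood sampled from 5 min to 72 h postdose; plasma quantified by HPLC-MS/MS (positive-ion SRM). Noncompartmental analysis gave Cmax, Tmax, AUC0-∞, CL, Vss; bioavailability from p.o. versus i.v. exposure.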

Mus musculus [8] = assay: Hepatotoxicity in BALB/c mouse assessed as AST level in serum at 5 mg/kg/day, iv administered for five days (Rvb= 65 U/L); type: toxicity, organism-based; parameters: route intravenous; details: in vivo
Mus musculus [9] = assay: Hepatotoxicity in BALB/c mouse assessed as AST level in serum at 20 mg/kg/day, iv administered for five days (Rvb= 65 U/L); type: toxicity, organism-based; parameters: route intravenous; details: in vivo
Mus musculus [10] = assay: Hepatotoxicity in BALB/c mouse assessed as AST level in serum at 25 mg/kg/day, po administered for five days (Rvb= 70 U/L); type: toxicity, organism-based; parameters: route oral; details: in vivo
Mus musculus [11] = assay: Hepatotoxicity in BALB/c mouse assessed as AST level in serum at 50 mg/kg/day, po administered for five days (Rvb= 70 U/L); type: toxicity, organism-based; parameters: route oral; details: in vivo
Mus musculus [12] = assay: Hepatotoxicity in BALB/c mouse assessed as ALT level in serum at 50 mg/kg/day, po administered for five days (Rvb= 36 U/L); type: toxicity, organism-based; parameters: route oral; details: in vivo
Mus musculus [13] = assay: Renal toxicity in BALB/c mouse assessed as blood urea nitrogen level in serum at 5 mg/kg/day, iv administered for five days (Rvb= 20 mg/dl); type: organism-based; parameters: route intravenous; details: in vivo
Outline: (§2)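 Female BALB/c mice (n = 5 per dose), dosed once daily for 5 consecutive days p.o. (20 ml/kg) or i.v. (10 ml/kg) with compound in sterile water, prepared fresh daily under yellow light. Vehicle controls n = 5 per route. Clinical observations, body weights, serum chemistry and hematology on day 6 before necropsy; histopathology of formalin-fixed tissues. Chemistry analysed by one-way ANOVA with Dunnett's posttest.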

Mus musculus [14] = assay: Renal toxicity in BALB/c mouse assessed as blood urea nitrogen level in serum at 20 mg/kg/day, iv administered for five days (Rvb= 20 mg/dl); type: organism-based; parameters: route intravenous; details: in vivo; outline: as §2
Mus musculus [15] = assay: Hepatotoxicity in BALB/c mouse assessed as alkaline phosphatase level in serum at 5 mg/kg/day, iv administered for five days (Rvb= 134 U/L); type: toxicity, organism-based; parameters: route intravenous; details: in vivo
Mus musculus [16] = assay: Hepatotoxicity in BALB/c mouse assessed as alkaline phosphatase level in serum at 20 mg/kg/day, iv administered for five days (Rvb= 134 U/L); type: toxicity, organism-based; parameters: route intravenous; details: in vivo
Mus musculus [17] = assay: Renal toxicity in BALB/c mouse assessed as phosphorus level in serum at 5 mg/kg/day, iv administered for five days (Rvb= 6.1 mg/dl); type: organism-based; parameters: route intravenous; details: in vivo; outline: as §2
Mus musculus [18] = assay: Renal toxicity in BALB/c mouse assessed as phosphorus level in serum at 20 mg/kg/day, iv administered for five days (Rvb= 6.1 mg/dl); type: organism-based; parameters: route intravenous; details: in vivo; outline: as §2
Mus musculus [19] = assay: Renal toxicity in BALB/c mouse assessed as blood urea nitrogen level in serum at 25 mg/kg/day, po administered for five days (Rvb= 29 mg/dl); type: organism-based; parameters: route oral; details: in vivo; outline: as §2
Mus musculus [20] = assay: Renal toxicity in BALB/c mouse assessed as blood urea nitrogen level in serum at 50 mg/kg/day, po administered for five days (Rvb= 29 mg/dl); type: organism-based; parameters: route oral; details: in vivo; outline: as §2
Mus musculus [21] = assay: Hepatotoxicity in BALB/c mouse assessed as alkaline phosphatase level in serum at 25 mg/kg/day, po administered for five days (Rvb= 129 U/L); type: toxicity, organism-based; parameters: route oral; details: in vivo
Mus musculus [22] = assay: Hepatotoxicity in BALB/c mouse assessed as alkaline phosphatase level in serum at 50 mg/kg/day, po administered for five days (Rvb= 129 U/L); type: toxicity, organism-based; parameters: route oral; details: in vivo
Mus musculus [23] = assay: Renal toxicity in BALB/c mouse assessed as phosphorus level in serum at 50 mg/kg/day, po administered for five days (Rvb= 5.3 mg/dl); type: organism-based; parameters: route oral; details: in vivo; outline: as §2
[24] = Half life in rat liver microsome by HPLC-MS/MS analysis in presence of 1 uM NADPH; type: ADME; details: liver microsomes
Outline: (§3)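 Pooled liver microsomes (human, mouse, rat) with NADPH. Substrate added from DMSO to final 0.1, 1.0 or 10 μM, with 0.5% (vol/vol) organic solvent. Incubated at 37°C for up to 60 min. Stopped with 2 volumes of 7:1 methanol-water containing 0.1% TFA and 30 nM internal standard, then centrifuged. Remaining substrate was measured by HPLC-MS/MS, and t1/2 was obtained by one-phase exponential decay fit (t1/2 = 0.693/k).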

[25] = Half life in rat liver microsome by HPLC-MS/MS analysis in presence of 10 uM NADPH; type: ADME; details: liver microsomes; outline: as §3
[26] = Half life in mouse liver microsome by HPLC-MS/MS analysis in presence of 1 uM NADPH; type: ADME; details: liver microsomes; outline: as §3
[27] = Half life in golden Syrian hamster liver microsomes by HPLC-MS/MS analysis in presence of 0.1 uM NADPH; type: ADME, Mesocricetus auratus, Microsome
Outline: (§4)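 Pooled liver microsomes with NADPH. Substrate at final 0.1, 1.0 and 10 μM with 0.5% DMSO, incubated up to 60 min at 37°C. Reactions were stopped with 7:1 methanol-water containing 0.1% TFA and 30 nM internal standard. Remaining substrate was measured by HPLC-MS/MS, and t1/2 came from a one-phase exponential decay fit.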

[28] = Half life in golden Syrian hamster liver microsome by HPLC-MS/MS analysis in presence of 1 uM NADPH; type: ADME, Mesocricetus auratus; details: liver microsomes; outline: as §4
[29] = Half life in golden Syrian hamster liver microsome by HPLC-MS/MS analysis in presence of 10 uM NADPH; type: ADME, Mesocricetus auratus; details: liver microsomes; outline: as §4

SMILES	IC50 (Leishmania donovani [1]) [µM]	IC50 (Leishmania donovani [2]) [µM]	IC50 (Leishmania donovani [3]) [µM]	Activity (Leishmania donovani [4])	Cmax [5] [nM]	clearance [6] [mL/min/kg]	Vd [7] [L/kg]	Activity (Mus musculus [8]) [U/L]	Activity (Mus musculus [9]) [U/L]	Activity (Mus musculus [10]) [U/L]	Activity (Mus musculus [11]) [U/L]	Activity (Mus musculus [12]) [U/L]	Activity (Mus musculus [13]) [mg/dL]	Activity (Mus musculus [14]) [mg/dL]	Activity (Mus musculus [15]) [U/L]	Activity (Mus musculus [16]) [U/L]	Activity (Mus musculus [17]) [mg/dL]	Activity (Mus musculus [18]) [mg/dL]	Activity (Mus musculus [19]) [mg/dL]	Activity (Mus musculus [20]) [mg/dL]	other results
CCOc1cc(NC(=N)c2ccccn2)ccc1-c1ccc(-c2ccc(NC(=N)c3ccccn3)cc2OCC)o1	0.13	0.15	0.16	Active	370	45	36	80	89	67	77	34	18	27	113	107	7.1	7.3	29	27	Activity (Mus musculus [21]): 136 U/L; Activity (Mus musculus [22]): 130 U/L; Activity (Mus musculus [23]): 7.2 mg/dL; half-life [24]: > 2 h; half-life [25]: > 2 h; half-life [26]: 0.783 h; half-life [27]: 1.25 h; half-life [28]: > 2 h; half-life [29]: > 2 h
CC(C)Oc1cc(NC(=N)c2ccccn2)ccc1-c1ccc(-c2ccc(NC(=N)c3ccccn3)cc2OC(C)C)o1	0.09	0.076	0.064	Active	1090	9.9	14	76	76	75	90	45	19	26	103	104	7	6.5	27	25	Activity (Mus musculus [21]): 126 U/L; Activity (Mus musculus [22]): 123 U/L; Activity (Mus musculus [23]): 8.3 mg/dL; half-life [24]: > 2 h; half-life [25]: > 2 h; half-life [26]: > 2 h; half-life [27]: 0.65 h; half-life [28]: > 2 h; half-life [29]: > 2 h
